In series [1] the target is T1, cathepsin A (lysosomal protective protein) (Homo sapiens, UniProt P10619).
T1 sequence (P10619 whole entry): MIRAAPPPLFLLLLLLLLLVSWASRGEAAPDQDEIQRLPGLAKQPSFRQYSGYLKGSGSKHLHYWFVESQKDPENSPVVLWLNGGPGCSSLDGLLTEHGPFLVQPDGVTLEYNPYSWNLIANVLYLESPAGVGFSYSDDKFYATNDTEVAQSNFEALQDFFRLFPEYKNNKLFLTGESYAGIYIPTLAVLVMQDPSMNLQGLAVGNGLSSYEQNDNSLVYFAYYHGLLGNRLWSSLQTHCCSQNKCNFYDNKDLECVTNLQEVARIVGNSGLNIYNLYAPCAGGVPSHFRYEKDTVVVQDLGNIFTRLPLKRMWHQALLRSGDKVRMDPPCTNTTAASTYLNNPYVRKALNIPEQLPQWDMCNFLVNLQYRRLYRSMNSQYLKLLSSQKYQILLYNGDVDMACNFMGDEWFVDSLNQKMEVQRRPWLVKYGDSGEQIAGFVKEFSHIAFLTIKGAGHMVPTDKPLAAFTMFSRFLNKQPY
Put plainly: (§1) Stability in pH 7.4 trizma buffer assessed as cathepsin A (unknown origin)-mediated compound hydrolysis by measuring parent compound remaining at 5.0 mg measured after 12 hrs by 31P-NMR spectroscopic analysis. Type of series: ADME. The conditions noted are these: cathepsin A in trizma buffer, pH 7.4, read-out: Stability.

Series [2] concerns the target Serine/threonine-protein kinase PINK1, mitochondrial (Homo sapiens) (UniProt Q9BXM7). Put plainly: Activation of FLAG tagged PINK1 (unknown origin) expressed in Flp-In TRex HEK293 cells co-expressing wild-type Parkin assessed as Parkin Ser65 phosphorylation at 50 uM after 24 hrs in absence of CCCP by immunoblotting analysis. It counts as cell-based.
Series [3] concerns the target T2, Lysosomal protective protein (Homo sapiens, UniProt P10619).
T2 sequence (P10619 whole entry): T1 sequence (P10619 whole entry)
Put plainly: Drug metabolism in pH 7.4 trizma buffer assessed as cathepsin A (unknown origin)-mediated (S)-2-((((2R,3S,4R,5R)-5-(6-(furan-2-ylmethylamino)-9H-purin-9-yl)-3,4-dihydroxytetrahydrofuran-2-yl)methoxy)oxidophosphorylamino)propanoate formation at 5.0 mg measured after 2 to 12 hrs by 31P-NMR spectroscopic analysis. Type of series: ADME.

Series [4] deals with T2, Lysosomal protective protein. Described as §1. Type of series: ADME. The conditions noted are these: in vivo, pH 7.4, 12 h.
Series [5] shares this target. Put plainly: Stability in pH 7.4 trizma buffer assessed as cathepsin A (unknown origin)-mediated compound hydrolysis at 5.0 mg measured after 15 mins by 31P-NMR spectroscopic analysis. It counts as ADME. The conditions noted are these: pH 7.4, 0.25 h.
The test system of series [6] is Serum. Put plainly: Metabolic stability of compound in human serum at 5.0 mg measured at even intervals over 11 hrs by 31P-NMR spectroscopic analysis. Type of series: ADME, cell-free. In short, it runs like this:
(§2)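 Serum stability: 5.0 mg in DMSO-d6 and D2O, thawed human or mouse serum added in the NMR tube. 31P NMR at 37 °C, spectra immediately, at 30 min, then at even intervals over 11 h. Controls were compound without serum, and serum without compound.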

Series [7] in a line: Chemical stability of compound in pH 1 buffer at 5.0 mg measured at every 20 mins over 12 hrs by 31P-NMR spectroscopic analysis. Type of series: physicochemical. The conditions noted are these: pH 1, 12 h. In short, it runs like this:
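Acid stability: 5 mg in methanol-d4 mixed with pH 1 buffer (equal parts 0.2 M HCl and 0.2 M KCl). 31P NMR at 37 °C, spectra every 20 min over 12 h; persistence of parent phosphorus peaks followed.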

Series [8] relates to Serum. Put plainly: Metabolic stability of the compound in mouse serum at 5.0 mg measured at even intervals over 11 hrs by 31P-NMR spectroscopic analysis. Type of series: ADME, cell-free. In short, it runs like this: as §2
For series [9], the target named is T2, Lysosomal protective protein. Put plainly: Prodrug activation in pH 7.4 trizma buffer assessed as cathepsin A (unknown origin)-mediated kinetin riboside monophosphate metabolite formation at 5.0 mg measured after 48 hrs by 31P-NMR spectroscopic analysis. Type of series: ADME. The conditions noted are these: pH 7.4, 48 h.
Series [10] has the same target. Put plainly: Drug level in pH 7.4 trizma buffer treated with phenyl(Isopropoxy-L-alaninyl) kinetin riboside phosphoramidate assessed as cathepsin A (unknown origin)-mediated metabolite formation at 5.0 mg measured after 2 to 12 hrs by 31P-NMR spectroscopic analysis. It counts as ADME.
The target in series [11] is Serine/threonine-protein kinase PINK1, mitochondrial (Homo sapiens) (UniProt Q9BXM7). Put plainly: Activation of FLAG tagged PINK1 (unknown origin) expressed in Flp-In TRex HEK293 cells co-expressed with wild-type Parkin assessed as Parkin Ser65 phosphorylation at 10 uM by immunoblotting analysis. The conditions noted are these: TDE = time-dependent effect. Type of series: cell-based. (A western blot detects proteins with antibodies after separation by electrophoresis.)

The target is the same in series [12]. In words: Activation of FLAG tagged PINK1 (unknown origin) expressed in Flp-In TRex HEK293 cells co-expressing wild-type Parkin assessed as Parkin Ser65 phosphorylation at 50 uM in absence of CCCP by immunoblotting analysis. Type of series: cell-based. The conditions noted are these: TDE = time-dependent effect.
The target is the same in series [13]. In words: Activation of FLAG tagged PINK1 (unknown origin) expressed in Flp-In TRex HEK293 cells co-expressed with Parkin S65A mutant assessed as Parkin phosphorylation at 50 uM in absence of CCCP by immunoblotting analysis. It counts as cell-based.

The structures appear in SMILES notation. Activity calls are given as the source filed them. No cut-off for these calls is given here.

Serine/threonine-protein kinase PINK1, mitochondrial (Homo sapiens), sequence (Q9BXM7 whole entry): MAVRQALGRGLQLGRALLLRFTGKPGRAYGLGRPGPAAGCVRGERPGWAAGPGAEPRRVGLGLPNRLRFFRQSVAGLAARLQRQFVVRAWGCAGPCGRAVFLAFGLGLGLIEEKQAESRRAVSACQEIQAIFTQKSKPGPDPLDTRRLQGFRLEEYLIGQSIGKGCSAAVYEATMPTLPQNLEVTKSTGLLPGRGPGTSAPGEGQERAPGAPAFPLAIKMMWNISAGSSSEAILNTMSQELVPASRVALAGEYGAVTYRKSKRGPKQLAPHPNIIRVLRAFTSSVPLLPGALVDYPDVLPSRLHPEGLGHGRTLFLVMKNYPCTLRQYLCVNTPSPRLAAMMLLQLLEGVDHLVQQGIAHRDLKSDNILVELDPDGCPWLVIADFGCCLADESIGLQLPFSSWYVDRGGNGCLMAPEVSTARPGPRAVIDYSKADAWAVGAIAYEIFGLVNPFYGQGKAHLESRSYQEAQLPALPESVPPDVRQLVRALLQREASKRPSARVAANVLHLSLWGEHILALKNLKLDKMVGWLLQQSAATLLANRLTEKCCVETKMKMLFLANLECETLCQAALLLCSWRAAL

Take `C[C@H](NP(=O)(OC[C@H]1O[C@@H](n2cnc3c(NCc4ccco4)ncnc32)[C@H](O)[C@@H]1O)Oc1ccccc1)C(=O)OC(C)(C)C` (stereo partly drawn): in series [1], the remaining at 12 h came out at 50%. Also, the outcome in series [2] was inactive.

Take `COC(=O)[C@H](C)NP(=O)(OC[C@H]1O[C@@H](n2cnc3c(NCc4ccco4)ncnc32)[C@H](O)[C@@H]1O)Oc1ccccc1` (stereo partly drawn): in series [2], the outcome was Active.

Regarding `CC(C)OC(=O)[C@H](C)NP(=O)(OC[C@H]1O[C@@H](n2cnc3c(NCc4ccco4)ncnc32)[C@H](O)[C@@H]1O)Oc1ccccc1` (stereo partly drawn), the Drug metabolism result in [3] and in series [9] was “Metabolite_Detected” throughout. Besides, the Stability result is “Unstable” in series [4]; “Stable” in series [5]; “Stable” in [6]; “Stable” in [7]; “Stable” in series [8]. In [2], the result was Active.

`c1coc(CNc2ncnc3[nH]cnc23)c1`: the result in series [2] was inactive.

On to `C[C@H](NP(=O)(O)OC[C@H]1O[C@@H](n2cnc3c(NCc4ccco4)ncnc32)[C@H](O)[C@@H]1O)C(=O)O`, for which the Drug metabolism entry in series [10] is given as “Metabolite_Detected”.

As to `N#CC(C#N)=NNc1cccc(Cl)c1`, in series [11], the Activity result is “Tde”.

For `OC[C@H]1O[C@@H](n2cnc3c(NCc4ccco4)ncnc32)[C@H](O)[C@@H]1O`, the result in [2] was Active.

As to `C[C@H](NP(=O)(OC[C@H]1O[C@@H](n2cnc3c(NCc4ccco4)ncnc32)[C@H](O)[C@@H]1O)Oc1ccccc1)C(=O)OCc1ccccc1` (stereo partly drawn), the Activity result in series [12] was “Tde”. In addition, the result in series [13] was inactive. Also, the outcome in [2] was Active.

The record behind these values is ChEMBL document CHEMBL4049415, “Kinetin Riboside and Its ProTides Activate the Parkinson's Disease Associated PTEN-Induced Putative Kinase 1 (PINK1) Independent of Mitochondrial Depolarization” (J Med Chem, 2017).
